Measurements published in ChEMBL document CHEMBL3853352, “Anti-tubercular activities of 5,6,7,8-tetrahydrobenzo[4,5]thieno[2,3-d]pyrimidin-4-amine analogues endowed with high activity toward non-replicative Mycobacterium tuberculosis” (Bioorg Med Chem, 2016).
Values after ≈ are worked out from the molar mass of the structure shown.

Tests used:
[1] = system: Mycobacterium tuberculosis; assay: Antimycobacterial activity against Mycobacterium tuberculosis H37Rv after 7 days by MABA; format: functional; conditions: 168 h
Procedure, shortened: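 M. tuberculosis H37Rv inoculum taken from fresh LJ medium, resuspended in 7H9-S (7H9, 0.1% casitone, 0.5% glycerol, OADC), adjusted to McFarland No. 1 and diluted 1:20. Serial two-fold drug dilutions in 7H9-S, with growth and sterile controls. Incubated 7 days at 37 °C in normal atmosphere, then alamar blue added and incubated overnight. MIC = lowest concentration preventing the blue-to-pink change.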

[2] = system: Mycobacterium tuberculosis; assay: Antimycobacterial activity against dormant stage of Mycobacterium tuberculosis H37Rv assessed as reduction in bacterial growth under nutrient starved conditions at 10 ug/ml for 7 days measured after 28 days; format: functional
Procedure, shortened: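 H37Rv grown in 7H9/OADC, washed twice and resuspended in PBS, then held in sealed bottles at 37 °C for 6 weeks. Starved cultures exposed to compound at 10 ug/ml for 7 days. Cells diluted 10-fold serially to 10^-6 in 7H9/OADC and plated in triplicate. Incubated 28 days at 37 °C without agitation; wells with visible growth scored positive and MPN calculated.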

[3] = target: T1, L-lysine-epsilon aminotransferase (Mycobacterium tuberculosis) (UniProt P9WQ77); assay: Inhibition of Mycobacterium tuberculosis LAT at 25 uM
T1 sequence (whole entry): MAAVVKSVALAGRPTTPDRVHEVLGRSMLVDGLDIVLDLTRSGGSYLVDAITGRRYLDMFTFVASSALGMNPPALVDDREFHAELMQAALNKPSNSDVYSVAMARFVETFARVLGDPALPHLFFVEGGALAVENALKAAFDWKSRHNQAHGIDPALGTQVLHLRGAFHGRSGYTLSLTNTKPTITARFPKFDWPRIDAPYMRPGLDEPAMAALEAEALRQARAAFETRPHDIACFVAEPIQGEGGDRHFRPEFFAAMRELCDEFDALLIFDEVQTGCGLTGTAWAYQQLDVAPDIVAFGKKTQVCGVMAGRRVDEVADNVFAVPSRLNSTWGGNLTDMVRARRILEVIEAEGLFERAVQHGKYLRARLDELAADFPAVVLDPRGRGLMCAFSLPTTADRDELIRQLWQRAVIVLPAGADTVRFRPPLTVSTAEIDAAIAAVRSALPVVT

[4] = Inhibition of Mycobacterium tuberculosis ADH assessed as decrease in conversion of L-alanine to pyruvate by measuring NADH by spectrophotometry; parameters: species or system Mycobacterium tuberculosis H37Rv
Procedure, shortened: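 Mtb L-AlaDH oxidative deamination of L-alanine to pyruvate at 37 °C. NADH formation read at 340 nm. Compounds tested from 25 µM to 0.5 µM. Background read from the reaction mixture without enzyme. IC50 values calculated from the concentration series.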

[5] = Cytotoxicity against mouse RAW264.7 cells assessed as inhibition of cell proliferation at 50 ug/ml after 48 hrs by MTT assay; format: toxicity
Procedure, shortened: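 RAW 264.7 mouse macrophages grown in RPMI with 10% FBS and penicillin/streptomycin, then seeded at about 5000 cells/well on poly-L-lysine-coated plates. Pre-incubated 24 h at 37 °C, 5% CO2, then exposed to compound for 48 h. MTT (0.5 mg/ml) added for 3 h and formazan read at 595 nm.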

[6] = system: Mycobacterium tuberculosis H37Rv; assay: Inhibition of Mycobacterium tuberculosis ADH assessed as decrease in conversion of L-alanine to pyruvate at 25 uM by measuring NADH by spectrophotometry

Structure (SMILES) | MIC [1] [µM] | fold change (FC) [2] | inhibition [3] [%] | IC50 [4] [µM] | inhibition at 48 h, 50 ug/ml [5] [%] | inhibition [6] [%]
Brc1ccc(Nc2nc(C3CC3)nc3sc4c(c23)CCCC4)cc1 | 15.6 (≈ 6.25 µg/mL) | >1 | < 50 | 8.93 | 33.4 | 50
CO[C@H]1/C=C/O[C@@]2(C)Oc3c(C)c(O)c4c(O)c(c(/C=N/N5CCN(C)CC5)c(O)c4c3C2=O)NC(=O)/C(C)=C\C=C\[C@H](C)[C@H](O)[C@@H](C)[C@@H](O)[C@@H](C)[C@H](OC(C)=O)[C@@H]1C [RIFAMPIN] | 0.23 (≈ 0.189 µg/mL) | 2 |  | > 25 | 9.56 | 
CCc1nc(Nc2ccc(C)cc2C)c2c3c(sc2n1)CCCC3 | 74.1 (≈ 25 µg/mL) | >1 | < 50 | 7.41 | 9.65 | 50
Fc1ccc(Nc2nc(-c3ccccc3)nc3sc4c(c23)CCCC4)cc1 | 33.3 (≈ 12.5 µg/mL) |  | < 50 | 12.2 | 33.4 | 50
Cc1cccc(C)c1Nc1nc(-c2ccccc2)nc2sc3c(c12)CCCC3 | 8.11 (≈ 3.13 µg/mL) | >1 | < 50 | 8.82 | 25.5 | 50
c1ccc(CNc2nc(-c3ccccc3)nc3sc4c(c23)CCCC4)cc1 | 33.6 (≈ 12.5 µg/mL) | >1 | < 50 | 9.68 | 26.5 | 50
Clc1ccc(Nc2nc(C3CC3)nc3sc4c(c23)CCCC4)cc1 | 8.78 (≈ 3.12 µg/mL) |  | < 50 | 11.1 | 15.5 | 50
Clc1ccc(Nc2nc(-c3ccccc3)nc3sc4c(c23)CCCC4)cc1 | 63.8 (≈ 25 µg/mL) | >1 | < 50 | 2.72 | 20.8 | 50
COc1c(N2C[C@@H]3CCCN[C@@H]3C2)c(F)cc2c(=O)c(C(=O)O)cn(C3CC3)c12 [MOXIFLOXACIN] | 1.26 (≈ 0.506 µg/mL) | 2.7 |  | > 25 |  | 
c1ccc(Nc2nc(-c3ccccc3)nc3sc4c(c23)CCCC4)cc1 | 4.36 (≈ 1.56 µg/mL) | >1 | < 50 | 11.4 | 7.15 | 50
Fc1ccc(Nc2nc(C3CC3)nc3sc4c(c23)CCCC4)cc1 | 36.8 (≈ 12.5 µg/mL) | >1 | < 50 | 8.91 | 4.82 | 
CCc1nc(Nc2ccc(F)cc2)c2c3c(sc2n1)CCCC3 | 38.2 (≈ 12.5 µg/mL) | >1 | < 50 | 6.05 | 14 | 50
Cc1ccc(Nc2nc(C3CC3)nc3sc4c(c23)CCCC4)cc1 | 74.5 (≈ 25 µg/mL) |  | < 50 | 13.4 | 16.2 | 50
NNC(=O)c1ccncc1 [ISONIAZID] | 0.66 (≈ 0.0905 µg/mL) | 1.2 |  | > 25 | 12.2 | 
c1ccc(Nc2nc(C3CC3)nc3sc4c(c23)CCCC4)cc1 | 9.72 (≈ 3.12 µg/mL) |  | < 50 | > 25 | 8.8 | 
c1ccc(CCNc2nc(C3CC3)nc3sc4c(c23)CCCC4)cc1 | 35.8 (≈ 12.5 µg/mL) |  | < 50 | 17 | 17.4 | 50
CC[C@@H](CO)NCCN[C@@H](CC)CO [ETHAMBUTOL] | 7.64 (≈ 1.56 µg/mL) |  |  | > 25 |  | 
COc1ccc(Nc2nc(C3CC3)nc3sc4c(c23)CCCC4)cc1 | 17.8 (≈ 6.25 µg/mL) | >1 | < 50 | > 25 | 34.4 | 
CCc1nc(Nc2cc(C)ccc2C)c2c3c(sc2n1)CCCC3 | 74.1 (≈ 25 µg/mL) |  | < 50 | > 25 | 29.9 | 
